From PubChem BioAssay
PRMT1 FP inh: PRMT1 (human) inhibition, primary screen; inhibition, % at 2.79 µM; 370,000 compounds, 1.3% hits; AID 652257; recombinant PRMT1, activity-based probe fluorescence polarization; Q99873;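 active means inhibition above about 21% made by adding two undisclosed values, limit read from the data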
Target sequence (Q99873 whole entry, looked up): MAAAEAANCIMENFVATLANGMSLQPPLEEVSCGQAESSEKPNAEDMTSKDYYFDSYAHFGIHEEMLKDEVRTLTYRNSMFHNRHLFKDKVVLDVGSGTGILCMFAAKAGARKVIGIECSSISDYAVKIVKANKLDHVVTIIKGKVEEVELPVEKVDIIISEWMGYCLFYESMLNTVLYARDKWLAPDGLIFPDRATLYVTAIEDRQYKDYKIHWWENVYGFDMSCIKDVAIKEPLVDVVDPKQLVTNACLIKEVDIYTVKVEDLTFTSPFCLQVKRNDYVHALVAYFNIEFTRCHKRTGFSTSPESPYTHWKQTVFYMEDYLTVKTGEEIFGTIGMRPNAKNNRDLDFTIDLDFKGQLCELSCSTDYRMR
core dimer inh: HCV core protein dimerization inhibition. TR-FRET GST/Flag-core106 dimerization, 1536-well. inhibition, % at 5 µM. 300,000 compounds, 0.33% hits;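 active means inhibition above the mean of all tested compounds plus 3 SD, set per screening campaign, cut at about 45% in these data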
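Material: Tagged HCV core106 pair (GST and Flag) | Amount: GST-core106 13.5 nM, Flag-core106 17 nM | Medium: KF-containing HEPES buffer, pH 7.45, DTT, CHAPS, BSA | Reagent: Eu donor and XL665 acceptor anti-tag antibodies | Schedule: 4 h at 22.5 °C | Technique: Time-resolved FRET, ex 340 nm, em 617 and 671 nm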
APOBEC3G inh: APOBEC3G (human) deaminase inhibition | Q9HC16 | recombinant A3G, ssDNA deamination FAM/TAMRA fluorescence | inhibition, % at 20 µM | 330,000 compounds, 0.28% hits | AID 493012;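 active means inhibition of at least 40% at 20 µM, with no more than 30% in the related APOBEC3A deaminase screen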;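 further: plate controls were DMSO wells with A3G for no effect and wells lacking A3G enzyme for full effect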
ABHD5 PLIN5 PPI: blocks binding of human ABHD5 to perilipin-5 | Q00G26+Q8WTS1 | Split G. princeps luciferase complementation, luminescence, 4 h | inhibition, % at 4 µM | 360,000 compounds, 0.78% hits;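 active means inhibition above the mean inhibition across every tested compound plus 3 SD, cut at about 22% in these data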;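 further: 0% = DMSO only wells and the 100% control is not disclosed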
A3A deaminase: inhibitors of human APOBEC3A DNA deaminase. P31941. recombinant A3A, FAM/TAMRA ssDNA deamination fluorescence. inhibition, % at 20 µM. 330,000 compounds, 0.41% hits. AID 493011;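 active means at least 40% inhibition at 20 µM here, with at most 30% in a related deaminase screen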;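 further: plate controls were A3A with DMSO for no effect and wells lacking A3A enzyme for full effect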
Target sequence (P31941 whole entry, looked up): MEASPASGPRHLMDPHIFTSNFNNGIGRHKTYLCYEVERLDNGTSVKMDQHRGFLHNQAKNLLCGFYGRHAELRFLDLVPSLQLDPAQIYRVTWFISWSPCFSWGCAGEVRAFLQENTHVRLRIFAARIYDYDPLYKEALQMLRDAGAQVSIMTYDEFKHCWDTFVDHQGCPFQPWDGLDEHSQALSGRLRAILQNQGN
NS3 helicase inh: blocks Hepatitis C virus NS3 helicase unwinding | NS3 helicase DNA unwinding, Cy5 molecular beacon fluorescence | 290,000 compounds, 0.56% hits | AID 1800 | inhibition, % at 10.9 µM;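 active means inhibition above the mean of all tested compounds plus 3 SD, set per campaign, cut at about 35% in these data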;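 further: 0% = DMSO wells and 100% = thioflavine S control wells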
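test system = hepatitis C virus NS3 helicase domain fragment enzyme | reagent = annealed dual-labelled DNA beacon duplex, ATP-started | times = 1 h at 25 °C | detection = Cy5 fluorescence, 0 and 60 min reads | read-out basis = percent inhibition from t60/t0 fluorescence ratio | control set = DMSO and thioflavine S | replication = one well per compound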
* hit, by the source's call; ! = not active in a repeat. An excerpt weighted towards active compounds, which were near 2.9% of everything screened.

N#Cc1c(NC(=O)CSc2nnc(-c3ccco3)n2-c2ccccc2)sc2c1CCC2 was read as PRMT1 FP inh 4, core dimer inh 64*, APOBEC3G inh 1, ABHD5 PLIN5 PPI 12, A3A deaminase 12 and NS3 helicase inh 10.
CCOC(=O)c1c(NC(=O)COC(=O)/C=C/c2ccccc2)sc(C(=O)NC)c1C was read as PRMT1 FP inh 5, APOBEC3G inh 0, ABHD5 PLIN5 PPI -6 and A3A deaminase 2.
For O=C(O)c1c(C(=O)O)c(-c2ccc(Cl)c(Cl)c2)n2c1CSC2 the results were PRMT1 FP inh 30*, core dimer inh 7, APOBEC3G inh -8, ABHD5 PLIN5 PPI -4, A3A deaminase -2 and NS3 helicase inh 7.
For O=C(COC(=O)c1ccc(C(F)(F)F)cc1)Nc1cccc(S(=O)(=O)N2CCCCC2)c1 the results were PRMT1 FP inh -4, APOBEC3G inh -11, ABHD5 PLIN5 PPI -3 and A3A deaminase -2.
For O=C(COC(=O)/C=C/c1ccc(Br)o1)Nc1ccc2[nH]c(=O)[nH]c2c1 the results were PRMT1 FP inh -2, core dimer inh 90*, APOBEC3G inh 83, ABHD5 PLIN5 PPI 2 and A3A deaminase 73.
COc1cc2c(cc1OC)CN(C(=O)CSC1=NCCS1)CC2 was read as PRMT1 FP inh 4 and ABHD5 PLIN5 PPI -4.
For COC(=O)COc1ccc2c(=O)c(-c3ccccc3OC)coc2c1 the results were PRMT1 FP inh 1, core dimer inh 2, APOBEC3G inh 1, ABHD5 PLIN5 PPI -2, A3A deaminase 4 and NS3 helicase inh -4.
For COc1ccc(/C=c2/sc3n(c2=O)C(c2ccccc2OC)C2=C(N=3)c3ccccc3CC2)cc1O (stereo not drawn) the results were PRMT1 FP inh 7, core dimer inh 25, APOBEC3G inh -4, ABHD5 PLIN5 PPI -7, A3A deaminase 5 and NS3 helicase inh -9.
`CCOC(=O)c1c(C)oc(=O)c(CC)c1O` gave PRMT1 FP inh 1 and ABHD5 PLIN5 PPI 4.
`O=C(O)COc1cccc(/C=C2/SC(=S)N(Cc3ccccc3)C2=O)c1` gave PRMT1 FP inh 6, core dimer inh 56*, APOBEC3G inh -3, ABHD5 PLIN5 PPI -7, A3A deaminase 1 and NS3 helicase inh 10.
Screening Cc1nn(-c2ccccc2)c(C)c1/C=N/NC(=O)CSc1nc2ccccc2c(=O)n1-c1ccc(Br)cc1 returned PRMT1 FP inh 3, core dimer inh 59*, APOBEC3G inh -2, ABHD5 PLIN5 PPI 12, A3A deaminase 1 and NS3 helicase inh 8.
c1coc(C2=NC(c3ccco3)C(c3ccco3)N2)c1 (stereo not drawn) was read as ABHD5 PLIN5 PPI 8.
For C=Cc1ncc(OC)c2c1[nH]c1ccccc12 the results were core dimer inh -4, APOBEC3G inh 4, ABHD5 PLIN5 PPI 24* and A3A deaminase -3.
`O=C(Nc1ccccc1SC(=O)c1ccccc1)c1ccccc1` gave PRMT1 FP inh 94* and ABHD5 PLIN5 PPI -7.
For COC(=O)CCC(=O)OC1(C)C(=O)C=C2C=C(C3CC3)N(c3ccc(CO)cc3)C=C2C1=O (stereo not drawn) the results were core dimer inh 69*, APOBEC3G inh 0 and A3A deaminase 5.
Screening COc1cc(C2Nc3cccc4cccc(c34)N2)ccc1O returned PRMT1 FP inh 7, core dimer inh 16, APOBEC3G inh 6, ABHD5 PLIN5 PPI 2, A3A deaminase -3 and NS3 helicase inh 19.
`NC(=O)c1c(NC(=O)C2c3ccccc3Oc3ccccc32)sc2c1CCCCC2` gave PRMT1 FP inh 3, core dimer inh 50*, APOBEC3G inh -6, ABHD5 PLIN5 PPI -10, A3A deaminase 2 and NS3 helicase inh 26.
Cc1ccc(/C=C/C2=Cc3c(sc(NC(=O)CSc4n[nH]c(N)n4)c3C#N)C(C)(C)C2)o1 was read as core dimer inh 89*, APOBEC3G inh 60, A3A deaminase 40 and NS3 helicase inh 45*.
Screening COc1cccc(-c2nc(CS(=O)(=O)CC(=O)NC3CCCCCC3)c(C)o2)c1 returned PRMT1 FP inh -2, core dimer inh -1, APOBEC3G inh 2, ABHD5 PLIN5 PPI 0, A3A deaminase 0 and NS3 helicase inh -7.
Screening COC(=O)c1ccc(CSc2ncnc3c2sc2nc(N4CCOCC4)c4c(c23)CCCC4)o1 returned PRMT1 FP inh 12, core dimer inh 66*, APOBEC3G inh 5, ABHD5 PLIN5 PPI 4, A3A deaminase 16 and NS3 helicase inh 8.
Cc1cccc(C(=O)N=c2c(C#N)cc3c(=O)n4cccc(C)c4nc3n2Cc2ccco2)c1 was read as PRMT1 FP inh 25*!, core dimer inh 60*, APOBEC3G inh 42, ABHD5 PLIN5 PPI 50*!, A3A deaminase 34 and NS3 helicase inh 17.
`COC(=O)c1cccc(-n2sc3ccccc3c2=O)c1` gave PRMT1 FP inh 98*, APOBEC3G inh 78*, ABHD5 PLIN5 PPI 91* and A3A deaminase -1.
For O=C(Nc1ccc(C(=O)N2CCCCC2)cc1)[C@H]1O[C@@H](n2ccc(=O)[nH]c2=O)[C@H](O)[C@@H]1O the results were PRMT1 FP inh 4 and ABHD5 PLIN5 PPI 3.
COc1ccc(-c2c(C)sc(NC(=O)c3ccnn3C)c2C#N)cc1 was read as PRMT1 FP inh 14, core dimer inh 71*, APOBEC3G inh 1, ABHD5 PLIN5 PPI -3, A3A deaminase -1 and NS3 helicase inh 11.
`CCCCN(C=O)c1c(CC)nc2c(OCc3ccc(Cl)cc3Cl)cccn12` gave PRMT1 FP inh -1 and ABHD5 PLIN5 PPI 9.
`O=C(NCCC(=O)N1CCN(S(=O)(=O)c2ccccc2Cl)CC1)Nc1ccccc1` gave PRMT1 FP inh 0, APOBEC3G inh 5, ABHD5 PLIN5 PPI -3 and A3A deaminase -1.
Screening CC(Nc1cccc2ccccc12)C(=O)N/N=C/c1ccccn1 (stereo not drawn) returned PRMT1 FP inh 25*, core dimer inh -3, APOBEC3G inh -3, ABHD5 PLIN5 PPI -9, A3A deaminase 0 and NS3 helicase inh 10.
`CCCS(=O)(=O)NC(=O)C1(C)CCN(C(=O)c2cc(C)nn2C(C)(C)C)C1` (stereo not drawn) gave PRMT1 FP inh -3 and ABHD5 PLIN5 PPI -5.
Screening Cc1ccc(-c2nnc(-c3ccccc3S(=O)(=O)Cc3ccc(Cl)cc3)o2)cc1 returned PRMT1 FP inh 0, core dimer inh 8, APOBEC3G inh -3, ABHD5 PLIN5 PPI -4, A3A deaminase -1 and NS3 helicase inh -6.
